Laboratory results from ChEMBL document CHEMBL5303300, “EUbOPEN Chemogenomics Library - Multiplex” (2023).
Several values for one entry are separate records, joined by “and”; a condition that tells them apart may be missing. Equal entries are not always repeated.

Tested on: HEK-293T
Assay: Multiplex assay against HEK293T
Type: toxicity, cell-based
Details: human, number of replicates 2
Outline: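 Cells stained live at seeding with Hoechst33342, BioTracker Green Microtubule Cytoskeleton Dye, MitoTracker Red and Annexin V Alexa Fluor 680 were imaged on a CQ1 microscope at 37°C and 5% CO2 after compound addition. Their classification by CellPathfinder machine-learning gating ran from Hoechst high-intensity objects versus normal cells, to healthy, pyknosed or fragmented nuclei among normal cells, to mitotic or apoptotic among pyknosed cells. Tubulin, mitochondrial-mass and membrane-permeability phenotypes are per cents of healthy-nucleus cells.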

[1] = 12 h, 1 µM, compound concentration 1 uM
[2] = 12 h, 10 µM, compound concentration 10 uM
[3] = 24 h, 1 µM, compound concentration 1 uM
[4] = 24 h, 10 µM, compound concentration 10 uM
[5] = 48 h, 1 µM, compound concentration 1 uM
[6] = 48 h, 10 µM, compound concentration 10 uM

## COc1ccncc1C(=O)NC(=O)Nc1ccc(-c2ccccc2)c(C(F)(F)F)c1
[1]
  Population Apoptotic (%): 56% and 45%
  Population Fragmented Nuclei (%): 2% and 4%
  Population Healthy Nuclei (%): 87% and 84%
  Population Hoechst High Intensity Objects (%): 7% and 8%
  Population Membrane Permeable-Phenotype (%): 2% and 3%
  Population Mitochondria Different-Phenotype (%): 23% and 12%
  Population Mitotic Cells (%): 43% and 54%
  Population Normal (%): 93% and 91%
  Population Pyknosed Nuclei (%): 10% and 11%
  Population Tubulin-Different-Phenotype (%): 55% and 46%
  Total Cell Count: 543 and 715
[2]
  Population Apoptotic (%): 49% and 44%
  Population Fragmented Nuclei (%): 3% and 4%
  Population Healthy Nuclei (%): 81% and 84%
  Population Hoechst High Intensity Objects (%): 7%
  Population Membrane Permeable-Phenotype (%): 2%
  Population Mitochondria Different-Phenotype (%): 28% and 21%
  Population Mitotic Cells (%): 50% and 55%
  Population Normal (%): 92%
  Population Pyknosed Nuclei (%): 14% and 11%
  Population Tubulin-Different-Phenotype (%): 66% and 52%
  Total Cell Count: 484 and 596
[3]
  Population Apoptotic (%): 43% and 39%
  Population Fragmented Nuclei (%): 3% and 5%
  Population Healthy Nuclei (%): 88% and 86%
  Population Hoechst High Intensity Objects (%): 6% and 9%
  Population Membrane Permeable-Phenotype (%): 2%
  Population Mitochondria Different-Phenotype (%): 4% and 6%
  Population Mitotic Cells (%): 56% and 60%
  Population Normal (%): 93% and 90%
  Population Pyknosed Nuclei (%): 7%
  Population Tubulin-Different-Phenotype (%): 33% and 30%
  Total Cell Count: 828 and 1052
[4]
  Population Apoptotic (%): 61% and 41%
  Population Fragmented Nuclei (%): 8% and 6%
  Population Healthy Nuclei (%): 82% and 85%
  Population Hoechst High Intensity Objects (%): 9% and 8%
  Population Membrane Permeable-Phenotype (%): 2%
  Population Mitochondria Different-Phenotype (%): 11% and 7%
  Population Mitotic Cells (%): 38% and 58%
  Population Normal (%): 90% and 91%
  Population Pyknosed Nuclei (%): 9% and 8%
  Population Tubulin-Different-Phenotype (%): 38% and 32%
  Total Cell Count: 722 and 835
[5]
  Population Apoptotic (%): 8% and 9%
  Population Fragmented Nuclei (%): 11%
  Population Healthy Nuclei (%): 85%
  Population Hoechst High Intensity Objects (%): 9%
  Population Membrane Permeable-Phenotype (%): 5% and 4%
  Population Mitochondria Different-Phenotype (%): 0%
  Population Mitotic Cells (%): 91% and 90%
  Population Normal (%): 90%
  Population Pyknosed Nuclei (%): 3%
  Population Tubulin-Different-Phenotype (%): 14% and 12%
  Total Cell Count: 2070 and 2556
[6]
  Population Apoptotic (%): 26% and 21%
  Population Fragmented Nuclei (%): 11% and 12%
  Population Healthy Nuclei (%): 84%
  Population Hoechst High Intensity Objects (%): 7% and 8%
  Population Membrane Permeable-Phenotype (%): 4% and 6%
  Population Mitochondria Different-Phenotype (%): 1%
  Population Mitotic Cells (%): 73% and 78%
  Population Normal (%): 92% and 91%
  Population Pyknosed Nuclei (%): 4% and 3%
  Population Tubulin-Different-Phenotype (%): 23% and 19%
  Total Cell Count: 1542 and 1838

## CCOC(=O)Nc1cc(-c2ccc(C)c(NS(C)(=O)=O)c2)nn2c(C)nnc12
[2]
  Population Apoptotic (%): 36% and 38% and 52% and 40%
  Population Fragmented Nuclei (%): 2% and 3%
  Population Healthy Nuclei (%): 78% and 74% and 75% and 79%
  Population Hoechst High Intensity Objects (%): 4% and 3%
  Population Membrane Permeable-Phenotype (%): 5% and 11% and 2%
  Population Mitochondria Different-Phenotype (%): 15% and 28% and 21% and 20%
  Population Mitotic Cells (%): 63% and 61% and 47% and 59%
  Population Normal (%): 95% and 96%
  Population Pyknosed Nuclei (%): 19% and 22% and 21% and 17%
  Population Tubulin-Different-Phenotype (%): 56% and 71% and 58% and 55%
  Total Cell Count: 892 and 664 and 646 and 672
[4]
  Population Apoptotic (%): 40% and 25% and 30% and 24%
  Population Fragmented Nuclei (%): 3% and 4% and 2%
  Population Healthy Nuclei (%): 82% and 86% and 84% and 85%
  Population Hoechst High Intensity Objects (%): 5% and 4%
  Population Membrane Permeable-Phenotype (%): 3% and 0% and 1%
  Population Mitotic Cells (%): 59% and 75% and 69%
  Population Normal (%): 94% and 95%
  Population Pyknosed Nuclei (%): 13% and 9% and 12% and 10%
  Population Tubulin-Different-Phenotype (%): 32% [middle of 4 runs]
  Total Cell Count: 755 and 1187 and 821 and 806
[6]
  Population Apoptotic (%): 25% and 42% and 30% and 29%
  Population Fragmented Nuclei (%): 9% and 5% and 7% and 6%
  Population Healthy Nuclei (%): 83% and 79% and 80% and 82%
  Population Hoechst High Intensity Objects (%): 5% and 9%
  Population Membrane Permeable-Phenotype (%): 0% and 1%
  Population Mitotic Cells (%): 75% and 57% and 69% and 70%
  Population Normal (%): 94% and 90%
  Population Pyknosed Nuclei (%): 7% and 15% and 11%
  Total Cell Count: 1217 and 690 and 964 and 833

## O=C1NC(=O)C(c2ccccc2[N+](=O)[O-])=C1Nc1ccc(O)c(Cl)c1
[1]
  Population Apoptotic (%): 41% and 45%
  Population Fragmented Nuclei (%): 4% and 2%
  Population Healthy Nuclei (%): 82% and 83%
  Population Hoechst High Intensity Objects (%): 6% and 3%
  Population Membrane Permeable-Phenotype (%): 2%
  Population Mitochondria Different-Phenotype (%): 11% and 12%
  Population Mitotic Cells (%): 58% and 54%
  Population Normal (%): 93% and 96%
  Population Pyknosed Nuclei (%): 13%
  Population Tubulin-Different-Phenotype (%): 41%
  Total Cell Count: 694 and 574
[2]
  Population Apoptotic (%): 32% and 38%
  Population Fragmented Nuclei (%): 6% and 5%
  Population Healthy Nuclei (%): 82% and 87%
  Population Hoechst High Intensity Objects (%): 4% and 7%
  Population Membrane Permeable-Phenotype (%): 6% and 4%
  Population Mitochondria Different-Phenotype (%): 8% and 5%
  Population Mitotic Cells (%): 67% and 61%
  Population Normal (%): 95% and 92%
  Population Pyknosed Nuclei (%): 11% and 7%
  Population Tubulin-Different-Phenotype (%): 34% and 31%
  Total Cell Count: 496 and 670
[3]
  Population Apoptotic (%): 40% and 37%
  Population Fragmented Nuclei (%): 4% and 3%
  Population Healthy Nuclei (%): 86% and 88%
  Population Hoechst High Intensity Objects (%): 5% and 7%
  Population Membrane Permeable-Phenotype (%): 2%
  Population Mitochondria Different-Phenotype (%): 3% and 5%
  Population Mitotic Cells (%): 59% and 62%
  Population Normal (%): 94% and 92%
  Population Pyknosed Nuclei (%): 8%
  Population Tubulin-Different-Phenotype (%): 22% and 24%
  Total Cell Count: 1100 and 894
[4]
  Population Apoptotic (%): 26% and 19%
  Population Fragmented Nuclei (%): 4% and 8%
  Population Healthy Nuclei (%): 89% and 83%
  Population Hoechst High Intensity Objects (%): 5% and 7%
  Population Membrane Permeable-Phenotype (%): 5% and 3%
  Population Mitochondria Different-Phenotype (%): 2% and 1%
  Population Mitotic Cells (%): 73% and 80%
  Population Normal (%): 94% and 92%
  Population Pyknosed Nuclei (%): 6% and 7%
  Population Tubulin-Different-Phenotype (%): 14% and 18%
  Total Cell Count: 721 and 1015
[5]
  Population Apoptotic (%): 14% and 15%
  Population Fragmented Nuclei (%): 13% and 9%
  Population Healthy Nuclei (%): 83% and 87%
  Population Hoechst High Intensity Objects (%): 7% and 9%
  Population Membrane Permeable-Phenotype (%): 5% and 4%
  Population Mitochondria Different-Phenotype (%): 0%
  Population Mitotic Cells (%): 85% and 84%
  Population Normal (%): 92% and 90%
  Population Pyknosed Nuclei (%): 2% and 3%
  Population Tubulin-Different-Phenotype (%): 12% and 11%
  Total Cell Count: 2762 and 1997
[6]
  Population Apoptotic (%): 11% and 2%
  Population Fragmented Nuclei (%): 14% and 21%
  Population Healthy Nuclei (%): 82% and 77%
  Population Hoechst High Intensity Objects (%): 6% and 9%
  Population Membrane Permeable-Phenotype (%): 7% and 8%
  Population Mitochondria Different-Phenotype (%): 0%
  Population Mitotic Cells (%): 88% and 97%
  Population Normal (%): 93% and 90%
  Population Pyknosed Nuclei (%): 3% and 1%
  Population Tubulin-Different-Phenotype (%): 7%
  Total Cell Count: 1557 and 2547
